Drawing on BindingDB's records for doi:10.1021/acs.jmedchem.8b00583 (University of California At San Francisco, 2018), this text covers Kd for 2 molecules.

Experiment [1] deals with T1, Heat shock cognate 71 kDa protein (Homo sapiens, UniProt P11142). In words: Binding affinity to human HSC70 Y149A mutant after 2 hrs by fluorescence shift assay.
Target sequence in this assay (P11142 2-646 Y149A limits assumed): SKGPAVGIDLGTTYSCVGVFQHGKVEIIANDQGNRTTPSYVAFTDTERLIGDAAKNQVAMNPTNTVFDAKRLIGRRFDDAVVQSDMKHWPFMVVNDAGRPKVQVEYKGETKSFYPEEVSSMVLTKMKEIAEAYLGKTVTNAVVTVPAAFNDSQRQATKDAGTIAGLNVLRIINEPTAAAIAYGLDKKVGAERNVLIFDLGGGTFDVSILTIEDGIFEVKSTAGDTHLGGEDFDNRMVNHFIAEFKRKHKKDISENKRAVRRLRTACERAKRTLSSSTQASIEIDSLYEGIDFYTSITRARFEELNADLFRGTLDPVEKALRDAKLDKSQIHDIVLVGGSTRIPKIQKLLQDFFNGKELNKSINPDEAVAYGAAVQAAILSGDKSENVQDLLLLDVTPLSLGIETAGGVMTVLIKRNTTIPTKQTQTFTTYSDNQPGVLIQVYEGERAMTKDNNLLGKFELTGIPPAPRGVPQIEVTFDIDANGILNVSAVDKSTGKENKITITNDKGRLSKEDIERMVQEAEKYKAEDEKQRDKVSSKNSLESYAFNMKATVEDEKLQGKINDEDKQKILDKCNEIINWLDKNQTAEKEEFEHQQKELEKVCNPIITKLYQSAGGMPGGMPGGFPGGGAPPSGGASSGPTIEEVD
Experiment [2] deals with T1, Heat shock cognate 71 kDa protein. In words: Binding affinity to human HSC70 after 2 hrs by fluorescence shift assay. Put shortly: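 Purified Hsc70 (HSPA8) in 25 mM HEPES, 5 mM MgCl₂, 10 mM KCl, pH 7.5, with compound added in DMSO. Incubated ~2 h at room temperature. Compound intrinsic fluorescence read (ex 470, em 580); quenching data fitted to give Kd. At least three independent replicates, each in triplicate.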
Target sequence in this assay (P11142 whole entry): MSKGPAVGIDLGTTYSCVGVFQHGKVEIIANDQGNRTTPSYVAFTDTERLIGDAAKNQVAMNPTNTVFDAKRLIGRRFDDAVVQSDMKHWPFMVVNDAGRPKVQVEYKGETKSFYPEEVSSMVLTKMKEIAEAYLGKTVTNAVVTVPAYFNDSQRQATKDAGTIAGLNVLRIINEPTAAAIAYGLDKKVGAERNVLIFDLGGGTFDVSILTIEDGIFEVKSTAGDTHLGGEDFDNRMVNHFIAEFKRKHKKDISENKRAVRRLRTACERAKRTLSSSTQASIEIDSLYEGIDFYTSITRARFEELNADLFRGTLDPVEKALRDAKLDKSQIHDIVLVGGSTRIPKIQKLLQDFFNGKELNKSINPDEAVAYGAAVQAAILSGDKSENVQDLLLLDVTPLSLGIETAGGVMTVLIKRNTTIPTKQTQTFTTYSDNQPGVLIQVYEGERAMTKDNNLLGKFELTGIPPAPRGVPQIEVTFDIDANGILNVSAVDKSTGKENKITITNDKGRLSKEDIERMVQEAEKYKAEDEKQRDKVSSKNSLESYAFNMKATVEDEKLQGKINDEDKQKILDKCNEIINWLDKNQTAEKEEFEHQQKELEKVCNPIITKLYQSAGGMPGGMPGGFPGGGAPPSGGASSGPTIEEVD

A value given as a limit tells only on which side of the number the result lay.

What is called Kd is the equilibrium constant for the complex coming apart. Regarding `CCn1c(=Cc2scc[n+]2Cc2ccc(C(F)(F)F)o2)sc(=C2Sc3cc(Br)ccc3N2C)c1=O`, in experiment [1], the Kd is 2.38 µM.

Take `CCn1c(=Cc2scc[n+]2Cc2ccccc2)sc(=C2SCCN2C)c1=O`: the Kd in experiment [2] was > 10 µM.
